In the library only some 1.5% were active in any assay of this set; here they are far more common.
CCR6 antagonist: CCR6 (human) receptor antagonism. 340,000 compounds, 0.49% hits. P51684. inhibition, % at 20 µM. CHO-K1 CCR6 PathHunter beta-arrestin, luminescence, CCL20-stimulated;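 active means compounds whose inhibition of the agonist-driven luminescence signal at 20 µM reaches about 50%, limit read from the data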;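 further: cells stimulated with CCL20 at 14 nM final; plate controls were DMSO with CCL20 for no effect and DMSO without agonist for full effect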
EBI2 block: EBI2 (human) antagonism | P32249 | EBI2 beta-arrestin recruitment, luminescence, 7a,25-OHC stimulated | inhibition, % at 5 µM | 360,000 compounds, 0.81% hits; in the data active means inhibition above about 38%;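 further: enzyme fragment complementation signal reports receptor beta-arrestin coupling in cells; 0% = agonist plus DMSO wells and 100% = wells without agonist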
APJ antag: antagonists of human APJ apelin receptor; CHO-K1 APJ beta-arrestin complementation, luminescence; P35414; 330,000 compounds, 0.32% hits; inhibition, % at 20 µM;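 active means inhibition above about 40% at 20 µM, limit read from the data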;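 further: cells challenged with 10 nM apelin-13 agonist together with compound; plate controls were apelin-13 plus DMSO wells for no effect and DMSO wells lacking apelin-13 for full effect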
Target sequence (P35414 whole entry, looked up): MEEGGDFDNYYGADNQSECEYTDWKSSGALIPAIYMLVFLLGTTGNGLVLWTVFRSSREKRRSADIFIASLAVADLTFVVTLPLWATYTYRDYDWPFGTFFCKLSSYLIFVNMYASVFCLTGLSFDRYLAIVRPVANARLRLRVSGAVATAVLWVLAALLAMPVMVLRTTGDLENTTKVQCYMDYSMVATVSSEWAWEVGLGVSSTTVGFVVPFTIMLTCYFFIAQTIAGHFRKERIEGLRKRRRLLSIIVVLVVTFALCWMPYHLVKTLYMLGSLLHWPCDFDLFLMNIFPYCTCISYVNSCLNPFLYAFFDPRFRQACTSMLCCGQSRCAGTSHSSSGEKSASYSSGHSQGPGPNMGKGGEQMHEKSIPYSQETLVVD
APJ ag: activates the human apelin receptor APJ; P35414; CHO-K1 APJ PathHunter beta-arrestin, luminescence; 0% DMSO wells, 100% apelin; activation, % at 20 µM; 330,000 compounds, 0.11% hits;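 active means activation more than six SD over the plate average, tested at 20 µM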;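 further: 0% = DMSO alone and 100% = apelin-13 at 10 nM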
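Test system: CHO-K1 APJ beta-arrestin complementation cell line | Compound: Single test compound dose, 20 µM final, 1% DMSO | Incubation: Compound 90 min 25 °C, reagent 1 h | Measured by: beta-gal luminescence | Read-out basis: APJ–arrestin association signal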
CXCR6 inh: blocks human CXCR6 beta-arrestin recruitment | inhibition, % at 20 µM | 360,000 compounds, 0.36% hits | CHO-K1 PathHunter CXCR6 beta-arrestin, luminescence; in the data active means inhibition above about 34%, passing the limit was not always enough;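 further: antagonist mode with CXCL16 agonist at 10 nM final; 0% = 10 nM CXCL16 with DMSO and 100% = unstimulated wells without agonist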
APJ ag conf: APJ receptor agonism confirmation. AID 2764. 310 compounds, 10% hits. CHO-K1 APJ PathHunter beta-arrestin, luminescence. shares compounds with APJ ag. activation, % at 20 µM;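 active means activation above 40%, taking the highest of four retests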;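 further: plate controls were DMSO wells for no effect and apelin-13 at 10 nM for full effect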
* = called active by the depositor; · = no result given.

SMILES	CCR6 antagonist	EBI2 block	APJ antag	APJ ag	CXCR6 inh	others
O=P1(NCCCl)OCCC(OO)N1CCCl (centres undefined)	·	1.3	·	·	-1.0
COC(=O)[C@@H]1N=C(c2ccc(OC)cc2)O[C@]12C(=O)N(Cc1ccccc1)c1ccccc12	·	6.1	·	·	9.6
CC(C)OCCCNC(=O)c1c(N)n(Cc2cccs2)c2nc3ccccc3nc12	-11.2	71.2*	20.8	-5.0	-1.3
COC(=O)C1=C(c2ccc(-c3ccccc3)c(F)c2)C[C@@H]2CC[C@H]1N2C(=O)N1CCC(C)CC1	28.3	32.6	13.6	-3.7	41.4*
CC1=Nc2ccccc2/C1=C/c1c(O)[nH]c(=O)[nH]c1=O	-1.8	-1.3	13.1	-2.8	7.8
O=C1NC(=O)C(=Cc2ccc(-c3ccc(Cl)cc3)o2)C(=O)N1	71.2*	20.6	-2.4	23.9	50.1*
O=C1C(=O)c2cccc3cccc1c23	67.2*	56.5*	62.6*	-12.7	43.7*
O=C1NC(=O)N(CCc2ccc(F)cc2)C(=O)/C1=C\C=C\c1ccccc1	-23.7	47.9*	·	·	-7.4
O=C1C(=O)c2ccccc2-c2ccccc21	33.7	-60.2	-2.7	37.3*	21.6	APJ ag conf=41.6*
COC(=O)C1CN(C#N)N(c2ccc(Cl)cc2)C12c1ccccc1-c1ccccc12 (centres undefined)	32.3	53.0*	21.3	2.1	22.8
CCN1/C(=C/C=C/C2=[N+](CC)c3ccccc3C2(C)C)C(C)(C)c2ccccc21	·	15.9	·	·	55.9*
CN1CC(C(=O)c2ccc(Cl)cc2)C(c2ccccc2F)C1 (centres undefined)	13.1	7.8	7.1	-3.5	7.5
CN1/C(=C\C=C\C2=[N+](C)c3ccc4ccccc4c3C2(C)C)C(C)(C)c2ccccc21	·	·	42.6*	-4.9	·
Cc1sc(-n2c(C)cc(C=C3C(=O)NC(=O)NC3=O)c2C)c(C#N)c1C	0.6	·	8.6	10.8*	·	APJ ag conf=21.1
C=C(C=O)C[C@@H]1C[C@H](O)C2OC3C[C@]4(C)OC5/C=C\CC6OC7C(CC=CCC6OC5CCCC4OC3CC2O1)OC1CC2OC3CC(=O)OC3C[C@@H](C)C[C@@]2(C)OC1C[C@@H]7C (some centres undefined)	46.7	·	-12.0	21.2*	·	APJ ag conf=18.6
CC1CCCCN1Cc1ccc(Cl)nc1 (centres undefined)	-0.2	-2.9	-6.2	-1.5	7.8
C=C1C(=O)OC2CC(C)C3C=CC(=O)C3(C)C(O)C12 (centres undefined)	46.6	47.0*	·	·	28.8
C=C(C)Cn1c(=O)n(CC2CS2)c2ccccc21 (centres undefined)	2.4	-5.2	4.3	-2.6	-21.8
CC1CCN(C(CC(=O)c2ccccc2)C(=O)c2ccccc2)CC1 (centres undefined)	65.3*	15.5	·	·	30.4
O=S1(=O)NCC2(CC2)CN1Cc1ccccc1	·	-2.0	·	·	-6.5
Brc1ccc2[nH]cc(C=NN3CCCCCC3)c2c1	-1.1	-10.6	·	·	-11.0
CCCCOC1OCN(C2CCCCC2)CC1(C)C (centres undefined)	·	2.2	·	·	-4.4
CN(C)c1ccc(/C=C/C=C2/C(=O)NC(=O)N(c3ccccc3)C2=O)cc1	65.8*	26.7	·	·	46.2*
CCCSc1nc(O)c(CC)c(=O)n1C(C)CC (centres undefined)	-7.4	-14.6	12.8	60.3*	-2.8	APJ ag conf=62.1*
CC1(C)C[C@H]2C=C(C=O)[C@]3(C=O)C[C@]3(C)[C@H]2C1	29.7	4.4	-26.0	30.9*	-3.0	APJ ag conf=33.3
SMILES	CCR6 antagonist	EBI2 block	APJ antag	APJ ag	CXCR6 inh	others
O=C1C=CC(=O)C=C1	78.9*	-8.7	-2.5	-1.4	-4.0
N#CC12c3ccccc3C(=O)N1Cc1cnnn1-c1ccccc12 (centres undefined)	·	-13.4	·	·	-2.1
ON1C2CCCCC2N(O)C1c1ccccc1F (centres undefined)	80.3*	-13.0	24.1	-8.1	23.5
CCOc1ccccc1CN1CCCC(C(=O)c2cc(F)ccc2F)C1 (centres undefined)	11.5	2.8	12.7	-0.2	4.3
CC(C)C[C@H]1COc2cc(N3CCN(C)CC3)ccc2S(=O)(=O)N1	·	-3.1	·	·	-3.1
O=c1c2ccccc2nc(-c2ccccc2)n1-c1ccccc1	0.8	-7.6	15.7	-0.8	-7.8
CC1=C(C/C(C)=C/c2ccccc2)/C(=C/CO)[C@H](O)[C@](C)(O)C12CC2	-8.6	3.2	-9.6	-0.9	0.2
O=C(N/N=C\C1C(=O)NC(=S)N(c2ccccc2)C1=O)c1ccc(O)cc1 (centres undefined)	61.9*	-9.6	-8.7	-5.8	4.5
O=C(c1ccccc1)C(CN1CCCC1)c1ccccc1 (centres undefined)	8.4	-55.4	·	·	6.7
CCN1C(=O)C(=Cc2ccc(N3CCOCC3)o2)C(=O)N(CC)C1=S	14.4	-11.9	26.9	-8.3	-0.8
COC(=O)C1=C(c2ccc(OCc3ccccc3)cc2)C[C@@H]2CC[C@H]1N2C(=O)NCc1ccc(OC)cc1	·	24.3	·	·	6.1
CN(C)C(=O)Oc1ccc(OC(=O)c2ccccc2)cc1	2.9	-8.2	8.4	0.1	-4.8
O=c1[nH]c(O)c(N=Nc2cc([N+](=O)[O-])ccc2O)c(=O)[nH]1	47.3	5.4	·	·	25.0
O=C1NC(=O)C(Nc2ccc(Cl)c(Cl)c2)C(=O)N1	-0.5	-13.1	·	·	2.2
CN1C(=O)C(=Cc2ccc(N3CCOCC3)o2)C(=O)N(C)C1=S	57.4*	2.4	42.5*	-4.7	3.0
CC(N=Cc1c(O)[nH]c(=O)[nH]c1=O)c1ccccc1 (centres undefined)	-16.0	-1.6	-3.2	-4.3	0.2
COC(=O)C1=C(c2ccc(-c3ccccc3)c(F)c2)C[C@@H]2CC[C@H]1N2C(=O)N1CCC(O)CC1	8.6	1.0	5.0	-3.5	-2.4
Cc1cc(/C=C2\C(=O)NC(=O)N(c3ccc(Cl)cc3)C2=O)c(C)n1-c1sc2c(c1C#N)CCCC2	-11.8	28.8	7.4	4.5	-8.7
NC(N)=N/N=C/c1ccc(N(c2ccccc2)c2ccccc2)cc1	15.4	-7.7	-20.5	40.5*	-13.0	APJ ag conf=29.6
C=CCN1C(=O)NC(=O)/C(=C/C=C/c2ccccc2)C1=O	0.7	2.9	·	·	-22.8
O=c1[nH]c(O)c(/C=C2/C=CC(c3cc(Cl)ccc3Cl)=N2)c(=O)[nH]1	-5.8	-3.7	-58.5	19.2*	-6.4	APJ ag conf=30.1
CC12CCCCC1N(O)CN2O (centres undefined)	60.4*	3.8	17.6	-1.4	5.2
O=C(Cc1ccccc1)OC(COCc1ccccc1)CN1CCOCC1 (centres undefined)	2.5	8.0	1.8	-1.6	-5.3
O=c1c2ccccc2[se]n1-c1ccccc1	15.4	61.7*	-3.5	-1.2	-2.7
O=C(Cn1c(=O)n(CC2CS2)c2ccccc21)N1CCCCCC1 (centres undefined)	61.9*	-9.2	8.4	-5.5	-5.4
